According to ChEMBL document CHEMBL5649170, “Sustained microglial depletion with CSF1R inhibitor impairs parenchymal plaque development in an Alzheimer's disease model” (Nat Commun, 2019):
Each block holds one molecule with its values, some of them ahead of it. The source made the active and inactive calls. No cut-off for these calls is given here.

Columns and labels:
Mus musculus [1] = assay: Antialzheimer activity in 5XFAD mouse assessed as number of plaques per FOV in somatosensory cortex at 75 ppm administered as rodent chow starting from 1.5 months and measured after 5 months by immunolabeling based confocal microscopic analysis (reference value: 22 to 91); assay type: functional; conditions: route po, time 3.5 months, 2555 h
Method in brief: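 5xFAD mice ate AIN-76A chow with 75 ppm PLX3397, or control chow, from 1.5 to 5 months of age. Sections of retrosplenial and somatosensory cortex were stained with Thio-S and immunolabeled for IBA1, then imaged by confocal microscopy. n = 4–5 per group; two-tailed independent t-test; mean ± SEM.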

[2] = Drug concentration in wildtype mouse brain at 600 ppm administered as rodent chow starting from 1.5 months and measured after 5 months; assay type: ADME, tissue-based; conditions: route po, time 3.5 months, read-out: Ct
Method in brief: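 WT or 5xFAD mice were fed PLX3397 in AIN-76A chow at 600 ppm or 75 ppm from 1.5 to 5 months of age. Terminal brain and plasma drug concentrations were determined at study end.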

[3] = Clearance in female rat at 1.13 mg/kg, iv administered as single dose; assay type: ADME, organism-based; conditions: in vivo
[4] = Effect on Spi1 gene expression in wild type mouse cortex at 1200 ppm administered as rodent chow starting from 1.5 months and measured after 7 months by RNA-Seq analysis (reference value: 1.059 to 1.887 RPKM); assay type: functional; conditions: route po, time 5.5 months, 4015 h
Mus musculus [5] = assay: Effect on APP processing pathway in 5XFAD mouse assessed as C83 protein signal intensity in cortex at 1200 ppm administered as rodent starting from 1.5 months and measured after 7 months (reference value: 37.776 to 172.037 %); assay type: functional; conditions: route po, time 5.5 months, 4015 h
[6] = Effect on Dynll1 gene expression in wildtype mouse hippocampus assessed as percent change in Reads Per kilo base per Million mapped reads at 1200 ppm administered as rodent chow starting from 1.5 months and measured after 7 months by RNA-Seq analysis (reference value: 83.247 to 113.338 %); assay type: functional; conditions: route po, time 5.5 months, 4015 h
[7] = target: Cytoplasmic tyrosine-protein kinase BMX (Homo sapiens, UniProt P51813); assay: Inhibition of BMX (unknown origin)
Mus musculus [8] = assay: Antialzheimer activity in 5XFAD mouse assessed as reduction in myeloid cell numbers in subiculum at 1200 ppm administered as rodent chow starting from 1.5 months and measured after 7 months by immunolabeling based confocal microscopic analysis relative to control; assay type: functional; design: scale not given: the % may be the effect or the level left; conditions: route po, time 5.5 months, 4015 h
[9] = target: Calcium/calmodulin-dependent protein kinase type II subunit beta (Homo sapiens, UniProt Q13554); assay: Inhibition of CAMK2B (unknown origin)
[10] = target: cAMP-dependent protein kinase catalytic subunit alpha (Homo sapiens, UniProt P17612); assay: Inhibition of PRKACA (unknown origin)
[11] = Effect on Siglech gene expression in wild type mouse cortex at 1200 ppm administered as rodent chow starting from 1.5 months and measured after 7 months by RNA-Seq analysis (reference value: 3.777 to 4.267 RPKM); assay type: functional; conditions: route po, time 5.5 months, 4015 h
Mus musculus [12] = assay: Prevention of Gls gene downregulation in 5XFAD mouse hippocampus at 1200 ppm administered as rodent chow starting from 1.5 months and measured after 7 months by Nanostring analysis; assay type: functional, tissue-based; conditions: route po, time 5.5 months
[13] = Toxicity in wildtype mouse assessed as time in platform zone at 1200 ppm administered as rodent chow for 10 to 24 weeks by Morris water maze test (reference value: 0 to 2.7 sec); conditions: in vivo, po, time 10-24 weeks
[14] = target: Serine/threonine-protein kinase PAK 3 (Homo sapiens, UniProt O75914); assay: Inhibition of PAK3 (unknown origin)
[15] = Cmax in male rat at 45 mg/kg, po administered as single dose via gavage; assay type: ADME, organism-based; conditions: in vivo
[16] = target: Proto-oncogene tyrosine-protein kinase Src (Homo sapiens, UniProt P12931); assay: Inhibition of SRC (unknown origin)
Mus musculus [17] = assay: Prevention of Dlgap1 gene downregulation in 5XFAD mouse hippocampus at 1200 ppm administered as rodent chow starting from 1.5 months and measured after 7 months by Nanostring analysis; assay type: functional, tissue-based; conditions: route po, time 5.5 months
[18] = Volume of distribution at steady state in female rat at 1.13 mg/kg, iv administered as single dose; assay type: ADME, organism-based; conditions: in vivo, read-out: Vdss
Mus musculus [19] = assay: Antialzheimer activity in wildtype mouse assessed as number of Iba positive cells per FOV in somatosensory cortex at 1200 ppm administered as rodent chow starting from 1.5 months and measured after 4 months (reference value: 304 to 351); assay type: functional; conditions: route po, time 2.5 months, 1825 h
[20] = Effect on Itgax gene expression in 5XFAD mouse thalamus at 1200 ppm administered as rodent chow starting from 1.5 months and measured after 7 months by RNA-Seq analysis (reference value: 1.842 to 2.823 RPKM); assay type: functional; conditions: route po, time 5.5 months, 4015 h
[21] = Effect on ccl6 gene expression in wild type mouse thalamus at 1200 ppm administered as rodent chow starting from 1.5 months and measured after 7 months by RNA-Seq analysis (reference value: 0.647 to 1.238 RPKM); assay type: functional; conditions: route po, time 5.5 months, 4015 h
[22] = Effect on Siglech gene expression in 5XFAD mouse hippocampus at 1200 ppm administered as rodent chow starting from 1.5 months and measured after 7 months by RNA-Seq analysis (reference value: 5.386 to 6.928 RPKM); assay type: functional; conditions: route po, time 5.5 months, 4015 h
[23] = Effect on Ctsd gene expression in 5XFAD mouse cortex at 1200 ppm administered as rodent chow starting from 1.5 months and measured after 7 months by RNA-Seq analysis (reference value: 202.122 to 327.906 RPKM); assay type: functional; conditions: route po, time 5.5 months, 4015 h
Mus musculus [24] = assay: Antialzheimer activity in 5XFAD mouse assessed as number of Iba positive cells per FOV in retro spinal cortex at 1200 ppm administered as rodent chow starting from 1.5 months and measured after 7 months (reference value: 473 to 792); assay type: functional; conditions: route po, time 5.5 months, 4015 h
Mus musculus [25] = assay: Antialzheimer activity in 5XFAD mouse assessed as alteration in plaque morphology by measuring mean plaque intensity in subiculum at 1200 ppm administered as rodent chow starting from 1.5 months and measured after 7 months by Thio-S labeling based confocal microscopic analysis (reference value: 129.81 to 150.11); assay type: functional; conditions: route po, time 5.5 months, 4015 h
Mus musculus [26] = assay: Antialzheimer activity in 5XFAD mouse assessed as number of Thio-S positive plaques per FOV in […] cortex at 1200 ppm administered as rodent chow starting from 1.5 months and measured after 4 months by Thio-S staining based confocal microscopic analysis (reference value: 63 to 124); assay type: functional; conditions: route po, time 2.5 months, 1825 h
Mus musculus [27] = assay: Antialzheimer activity in 5XFAD mouse assessed as amyloidbeta42 level in detergent insoluble thalamus fraction measured per microgram protein at 1200 ppm administered as rodent chow starting from 1.5 months and measured after 4 months by ELISA (reference value: 181082 to 7435203 pg); assay type: functional; conditions: route po, time 2.5 months, 1825 h
Method in brief: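 PLX5622 at 1200 ppm in chow given to 5xFAD mice from 1.5 months to 4 or 7 months of age; cortex and thalamus homogenized in TPER (detergent-soluble), pellets re-homogenized in 70% formic acid and spun 100,000 g, 1 h, 4 °C (insoluble); protein by Bradford/Lowry; Aβ species measured by Meso Scale electrochemiluminescence immunoassay, normalized to protein; n = 7–8 per group at 7 months.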

[28] = Effect on Siglech gene expression in 5XFAD mouse thalamus at 1200 ppm administered as rodent chow starting from 1.5 months and measured after 7 months by RNA-Seq analysis (reference value: 4.466 to 6.336 RPKM); assay type: functional; conditions: route po, time 5.5 months, 4015 h
[29] = target: Protein-tyrosine kinase 2-beta (Homo sapiens, UniProt Q14289); assay: Inhibition of PTK2B (unknown origin)
Chain of Protein-tyrosine kinase 2-beta (Q14289 whole entry): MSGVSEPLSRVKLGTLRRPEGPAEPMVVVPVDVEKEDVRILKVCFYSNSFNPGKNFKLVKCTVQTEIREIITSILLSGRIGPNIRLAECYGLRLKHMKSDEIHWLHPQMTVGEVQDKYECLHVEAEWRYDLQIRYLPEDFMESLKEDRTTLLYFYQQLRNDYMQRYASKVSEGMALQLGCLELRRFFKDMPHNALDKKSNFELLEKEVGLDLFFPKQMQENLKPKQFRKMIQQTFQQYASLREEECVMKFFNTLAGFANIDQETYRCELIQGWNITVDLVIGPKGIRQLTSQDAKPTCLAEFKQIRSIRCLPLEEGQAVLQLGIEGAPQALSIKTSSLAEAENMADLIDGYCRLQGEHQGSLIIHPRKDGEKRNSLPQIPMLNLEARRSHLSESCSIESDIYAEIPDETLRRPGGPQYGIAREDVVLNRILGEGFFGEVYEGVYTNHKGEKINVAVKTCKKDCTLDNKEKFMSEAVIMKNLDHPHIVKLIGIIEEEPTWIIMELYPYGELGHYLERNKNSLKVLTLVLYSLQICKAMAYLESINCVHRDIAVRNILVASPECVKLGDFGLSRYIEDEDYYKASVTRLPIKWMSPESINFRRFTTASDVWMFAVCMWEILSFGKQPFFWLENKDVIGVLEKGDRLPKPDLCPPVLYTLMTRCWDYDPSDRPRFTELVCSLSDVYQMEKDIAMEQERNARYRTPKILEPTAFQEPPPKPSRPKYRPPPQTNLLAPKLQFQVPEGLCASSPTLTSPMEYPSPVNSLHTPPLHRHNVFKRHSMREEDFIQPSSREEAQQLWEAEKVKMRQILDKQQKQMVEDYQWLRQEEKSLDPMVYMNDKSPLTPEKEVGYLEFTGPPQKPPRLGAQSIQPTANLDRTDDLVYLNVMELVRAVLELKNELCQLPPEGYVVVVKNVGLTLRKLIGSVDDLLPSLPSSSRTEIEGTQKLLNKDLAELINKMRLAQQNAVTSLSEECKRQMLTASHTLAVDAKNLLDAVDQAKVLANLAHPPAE

Chain of Proto-oncogene tyrosine-protein kinase Src (P12931 2-536 limits assumed): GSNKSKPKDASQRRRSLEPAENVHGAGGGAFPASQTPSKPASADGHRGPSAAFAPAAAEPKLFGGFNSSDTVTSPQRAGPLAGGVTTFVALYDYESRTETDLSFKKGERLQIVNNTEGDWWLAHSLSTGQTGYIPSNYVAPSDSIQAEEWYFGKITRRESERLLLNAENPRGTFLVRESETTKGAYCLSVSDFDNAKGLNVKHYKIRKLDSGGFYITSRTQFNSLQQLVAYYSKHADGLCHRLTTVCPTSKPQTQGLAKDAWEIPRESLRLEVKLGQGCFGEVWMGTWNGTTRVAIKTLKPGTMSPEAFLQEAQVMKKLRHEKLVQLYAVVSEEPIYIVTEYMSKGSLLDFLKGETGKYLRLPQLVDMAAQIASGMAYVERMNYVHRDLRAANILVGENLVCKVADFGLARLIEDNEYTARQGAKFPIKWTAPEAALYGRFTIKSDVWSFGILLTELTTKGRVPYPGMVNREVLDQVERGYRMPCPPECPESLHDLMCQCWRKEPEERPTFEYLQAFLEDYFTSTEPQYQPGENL
Chain of Calcium/calmodulin-dependent protein kinase type II subunit beta (Q13554 whole entry): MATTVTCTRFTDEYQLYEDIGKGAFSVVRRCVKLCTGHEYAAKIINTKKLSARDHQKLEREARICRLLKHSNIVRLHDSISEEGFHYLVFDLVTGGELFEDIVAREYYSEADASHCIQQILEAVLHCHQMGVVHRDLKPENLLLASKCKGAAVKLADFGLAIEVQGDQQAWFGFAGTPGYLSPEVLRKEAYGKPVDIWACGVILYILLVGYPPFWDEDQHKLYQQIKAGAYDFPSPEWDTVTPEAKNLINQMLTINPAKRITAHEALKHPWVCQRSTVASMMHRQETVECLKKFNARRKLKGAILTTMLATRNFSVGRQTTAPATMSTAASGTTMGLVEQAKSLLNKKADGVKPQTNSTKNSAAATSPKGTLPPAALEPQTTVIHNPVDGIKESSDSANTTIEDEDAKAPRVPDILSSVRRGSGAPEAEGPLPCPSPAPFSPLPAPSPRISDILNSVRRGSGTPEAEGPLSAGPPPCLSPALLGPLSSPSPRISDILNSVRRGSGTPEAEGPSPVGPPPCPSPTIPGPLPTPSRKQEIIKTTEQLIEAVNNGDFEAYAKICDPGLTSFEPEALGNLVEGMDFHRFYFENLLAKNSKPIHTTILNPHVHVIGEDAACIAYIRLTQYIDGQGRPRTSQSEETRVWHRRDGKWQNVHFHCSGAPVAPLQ
Chain of Serine/threonine-protein kinase PAK 3 (O75914 whole entry): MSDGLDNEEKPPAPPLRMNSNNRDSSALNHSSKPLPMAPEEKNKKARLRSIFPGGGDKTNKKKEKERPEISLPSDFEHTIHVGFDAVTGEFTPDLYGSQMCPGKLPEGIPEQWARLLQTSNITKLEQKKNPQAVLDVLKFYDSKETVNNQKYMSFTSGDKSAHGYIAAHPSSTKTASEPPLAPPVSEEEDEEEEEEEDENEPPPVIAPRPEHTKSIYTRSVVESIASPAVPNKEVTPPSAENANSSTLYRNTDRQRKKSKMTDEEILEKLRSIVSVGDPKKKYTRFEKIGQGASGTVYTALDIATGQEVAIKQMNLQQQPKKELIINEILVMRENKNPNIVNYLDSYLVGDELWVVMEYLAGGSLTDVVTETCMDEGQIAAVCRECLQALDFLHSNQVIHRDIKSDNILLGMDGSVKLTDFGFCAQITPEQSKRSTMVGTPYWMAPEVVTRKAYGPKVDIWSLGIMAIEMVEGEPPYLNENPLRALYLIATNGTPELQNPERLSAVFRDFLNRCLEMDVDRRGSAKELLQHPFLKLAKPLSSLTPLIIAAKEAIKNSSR
Chain of Cytoplasmic tyrosine-protein kinase BMX (P51813 whole entry): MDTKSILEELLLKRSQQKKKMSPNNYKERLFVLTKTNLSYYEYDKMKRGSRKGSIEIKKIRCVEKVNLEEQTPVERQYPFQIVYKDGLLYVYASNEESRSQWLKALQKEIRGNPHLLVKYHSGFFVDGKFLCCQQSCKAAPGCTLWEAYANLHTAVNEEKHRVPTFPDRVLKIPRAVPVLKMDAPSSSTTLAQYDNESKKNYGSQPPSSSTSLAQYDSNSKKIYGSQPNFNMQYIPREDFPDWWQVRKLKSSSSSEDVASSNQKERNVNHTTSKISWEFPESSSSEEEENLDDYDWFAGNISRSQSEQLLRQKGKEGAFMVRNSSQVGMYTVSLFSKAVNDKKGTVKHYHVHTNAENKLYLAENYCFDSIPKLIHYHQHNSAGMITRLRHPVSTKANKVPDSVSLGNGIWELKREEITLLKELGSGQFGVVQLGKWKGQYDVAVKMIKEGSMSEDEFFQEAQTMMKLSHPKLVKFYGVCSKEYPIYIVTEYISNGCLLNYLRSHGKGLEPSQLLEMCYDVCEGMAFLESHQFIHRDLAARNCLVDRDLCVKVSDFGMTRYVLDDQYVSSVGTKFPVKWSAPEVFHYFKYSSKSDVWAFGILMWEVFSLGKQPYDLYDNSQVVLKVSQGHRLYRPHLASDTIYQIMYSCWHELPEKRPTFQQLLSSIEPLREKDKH

concentration at 2555 h [2]: 5 µM
Structure (SMILES): FC(F)(F)c1ccc(CNc2ccc(Cc3c[nH]c4ncc(Cl)cc34)cn2)cn1 [PEXIDARTINIB]
Activity (Mus musculus [1]): 31

Structure (SMILES): COc1ncc(F)cc1CNc1ccc(Cc2c[nH]c3ncc(C)cc23)c(F)n1 [PLX-5622]
clearance [3]: 3.7 mL/min/kg | Activity [4]: 0 RPKM | Activity (Mus musculus [5]): 70.442% | Activity [6]: 101.141% | IC50 [7]: > 1000 nM | Activity (Mus musculus [8]): 77% | IC50 [9]: > 1000 nM | IC50 [10]: > 1000 nM | Activity [11]: 0 RPKM | Activity (Mus musculus [12]): Active | Time [13]: 0.4 s | IC50 [14]: > 1000 nM | Cmax [15]: 12000 ng/mL | IC50 [16]: > 1000 nM | Activity (Mus musculus [17]): Active | Vd [18]: 1 L/kg | Activity (Mus musculus [19]): 0 | Activity [20]: 0.043 RPKM | Activity [21]: 0 RPKM | Activity [22]: 0.195 RPKM | Activity [23]: 106.638 RPKM | Activity (Mus musculus [24]): 2 | Activity (Mus musculus [25]): 83.86 | Activity (Mus musculus [26]): 13 | Activity (Mus musculus [27]): 117968.4 pg | Activity [28]: 0 RPKM | IC50 [29]: > 1000 nM
